In ChEMBL document CHEMBL6177937, “Design, synthesis, and biological evaluation of novel thiazole derivatives as PI3K/mTOR dual inhibitors” (RSC Med Chem, 2024):
pIC50: −log10 of the molar value.

Assays:
[1] = system: COLO 205; test: Growth inhibition of human COLO 205 cells measured after 48 hrs by SRB assay; type: functional
Summary of the method: (§1)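 NCI 60-line format with five concentrations (10-fold or ½-log serial dilutions) from DMSO stocks in medium with 50 μg/mL gentamicin. Cells preincubated 24 h, then exposed 48 h at 37°C, 5% CO2. Time-zero plates TCA-fixed. SRB absorbance read at 515 nm. GI50 taken from [(Ti−Tz)/(C−Tz)]×100 = 50. Out-of-range values are expressed as > or < the highest or lowest concentration tested.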

[2] = system: Hs-578T; test: Growth inhibition of human Hs-578T cells measured after 48 hrs by SRB assay; type: functional; conditions: for CC50: read-out: LC50 (the source's name); summary of the method: as §1
[3] = system: NCI-H23; test: Growth inhibition of human NCI-H23 cells measured after 48 hrs by SRB assay; type: functional; summary of the method: as §1
[4] = system: HL-60; test: Cytotoxicity against human HL-60 cells assessed as reduction in cell viability measured after 24 hrs by MTT assay; type: functional, cell-based; conditions: HL-60, 24 h
Summary of the method: (§2)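 MTT viability with 24 h incubation in 96-well plates. Five semi-log concentrations from 0.01 to 100 μM. Formazan absorbance read at 570 nm, with 690 nm background subtracted. Run in triplicate. IC50 obtained by sigmoidal dose-response fitting. Cells are leukemia HL-60(TB) and normal lymphocytes (PCS-800-017).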

[5] = system: HCT-116; test: Growth inhibition of human HCT-116 cells measured after 48 hrs by SRB assay; type: functional; summary of the method: as §1
[6] = system: MDA-MB-468; test: Growth inhibition of human MDA-MB-468 cells measured after 48 hrs by SRB assay; type: functional; summary of the method: as §1
[7] = system: IGROV-1; test: Growth inhibition of human IGROV-1 cells measured after 48 hrs by SRB assay; type: functional; summary of the method: as §1
[8] = system: NCI-H522; test: Growth inhibition of human NCI-H522 cells measured after 48 hrs by SRB assay; type: functional; summary of the method: as §1
[9] = system: M14; test: Growth inhibition of human M14 cells measured after 48 hrs by SRB assay; type: functional; summary of the method: as §1
[10] = system: HL-60; test: Induction of apoptosis in human HL-60 cells assessed as early apoptotic cells measured after 24 hrs by Annexin-V/propidium iodide staining based flow cytometry (reference value: 0.61%); type: functional
[11] = system: ACHN; test: Growth inhibition of human ACHN cells measured after 48 hrs by SRB assay; type: functional; summary of the method: as §1
[12] = system: DU-145; test: Growth inhibition of human DU-145 cells measured after 48 hrs by SRB assay; type: functional; summary of the method: as §1
[13] = system: UACC-62; test: Growth inhibition of human UACC-62 cells measured after 48 hrs by SRB assay; type: functional
Summary of the method: (§3)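 NCI 60-line SRB screen: cells seeded […], grown 24 h at 37°C, 5% CO2, then exposed 48 h to five concentrations (10-fold or ½-log dilutions from DMSO stock). Adherent cells fixed with cold TCA (final 10%), suspension cells with 80% TCA (final 16%); SRB stained, read at 515 nm. GI50 from time-zero, control and treated absorbances.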

[14] = system: NCI-H322M; test: Growth inhibition of human NCI-H322M cells measured after 48 hrs by SRB assay; type: functional; summary of the method: as §1
[15] = system: UO-31; test: Growth inhibition of human UO-31 cells measured after 48 hrs by SRB assay; type: functional; conditions: for CC50: read-out: LC50 (the source's name); summary of the method: as §3
[16] = system: OVCAR-5; test: Growth inhibition of human OVCAR-5 cells measured after 48 hrs by SRB assay; type: functional; conditions: for CC50: read-out: LC50 (the source's name); summary of the method: as §1
[17] = system: SNB-19; test: Growth inhibition of human SNB-19 cells measured after 48 hrs by SRB assay; type: functional; summary of the method: as §3
[18] = system: A549; test: Growth inhibition of human A549 cells measured after 48 hrs by SRB assay; type: functional; summary of the method: as §1
[19] = Cytotoxicity against human PCS-800-017 cells assessed as reduction in cell viability measured after 24 hrs by MTT assay; type: toxicity, cell-based; summary of the method: as §2
[20] = Selectivity index, ratio of IC50 for human PCS-800-017 cells to IC50 for human HL-60 cells; type: toxicity; conditions: PCS-800-017 cells and HL-60 cells, read-out: Ratio IC50
[21] = system: MCF7; test: Growth inhibition of human MCF7 cells measured after 48 hrs by SRB assay; type: functional; summary of the method: as §1
[22] = system: HL-60; test: Growth inhibition of human HL-60 cells measured after 48 hrs by SRB assay; type: functional; conditions: for CC50: read-out: LC50 (the source's name); summary of the method: as §1
[23] = system: HL-60; test: Induction of apoptosis in human HL-60 cells assessed as increase in total apoptotic cells measured after 24 hrs by Annexin-V/propidium iodide staining based flow cytometry relative to control; type: functional
[24] = system: MDA-MB-231; test: Growth inhibition of human MDA-MB-231 cells measured after 48 hrs by SRB assay; type: functional; summary of the method: as §1
[25] = system: SR; test: Growth inhibition of human SR cells measured after 48 hrs by SRB assay; type: functional; summary of the method: as §3
[26] = system: SW-620; test: Growth inhibition of human SW620 cells measured after 48 hrs by SRB assay; type: functional; summary of the method: as §3
[27] = system: A498; test: Growth inhibition of human A498 cells measured after 48 hrs by SRB assay; type: functional; summary of the method: as §1
[28] = system: Panel NCI-60 (60 carcinoma cell lines); test: Antiproliferative activity against human NCI-60 cells assessed as growth inhibition at 10 uM measured after 48 hrs by SRB assay relative to control; type: functional; conditions: read-out: GI
Summary of the method: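 NCI screen: cells seeded at […] per well and preincubated 24 h (37°C, 5% CO2). Compound stocks in DMSO, tested at a single 10 μM. Exposure 48 h. Adherent cells fixed with cold TCA (10% final), suspension cells with 16% TCA. SRB stain read at 515 nm. Percent growth inhibition reported against time-zero and untreated controls.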

[29] = system: RXF 393; test: Growth inhibition of human RXF 393 cells measured after 48 hrs by SRB assay; type: functional; summary of the method: as §3
[30] = system: SK-OV-3; test: Growth inhibition of human SK-OV-3 cells measured after 48 hrs by SRB assay; type: functional; summary of the method: as §3
[31] = system: SF-295; test: Growth inhibition of human SF-295 cells measured after 48 hrs by SRB assay; type: functional; conditions: for CC50: read-out: LC50 (the source's name); summary of the method: as §3
[32] = system: T47D; test: Growth inhibition of human T47D cells measured after 48 hrs by SRB assay; type: functional; summary of the method: as §3
[33] = system: HL-60; test: Cell cycle arrest in human HL-60 cells assessed as increase in accumulation of cells at G0/G1-phase at 2.29 uM measured after 24 hrs by propidium iodide staining based flow cytometry relative to control; type: functional

CCOc1cc(/C=N/Nc2nc(-c3cccc([N+](=O)[O-])c3)cs2)ccc1O
GI50 [1]: 16.4 µM
TGI [1]: 38.7 µM
GI50 [2]: 3.38 µM
TGI [2]: 39.2 µM
CC50 [2]: > 100 µM
GI50 [3]: 1.99 µM
TGI [3]: 5.14 µM
pIC50 [4]: 5.63
GI50 [5]: 2.34 µM
TGI [5]: 5.83 µM
GI50 [6]: 2.17 µM
TGI [6]: 4.61 µM
GI50 [7]: 2.46 µM
TGI [7]: 7.23 µM
GI50 [8]: 1.85 µM
TGI [8]: 4.21 µM
GI50 [9]: 1.85 µM
TGI [9]: 3.89 µM
Activity [10]: 31.19%
GI50 [11]: 3.22 µM
TGI [11]: 11.6 µM
GI50 [12]: 3.43 µM
TGI [12]: 11.6 µM
GI50 [13]: 2.39 µM
TGI [13]: 6.56 µM
GI50 [14]: 4.32 µM
TGI [14]: 16.9 µM
GI50 [15]: 2.29 µM
TGI [15]: 8.85 µM
CC50 [15]: > 100 µM
GI50 [16]: 3.79 µM
TGI [16]: 16.2 µM
CC50 [16]: 51.3 µM
GI50 [17]: 3.35 µM
TGI [17]: 20.8 µM
GI50 [18]: 3.45 µM
TGI [18]: 14.1 µM
IC50 at 24 h [19]: 28.6 µM
selectivity ratio [20]: 12.3
GI50 [21]: 2.86 µM
TGI [21]: 10.9 µM
GI50 [22]: 2.32 µM
TGI [22]: 7.84 µM
CC50 [22]: > 100 µM
fold change (FC) [23]: 23.07
GI50 [24]: 1.78 µM
TGI [24]: 3.88 µM
GI50 [25]: 3.07 µM
TGI [25]: > 100 µM
CC50 ([25]; read-out: LC50 (the source's name)): > 100 µM
GI50 [26]: 3.53 µM
TGI [26]: 11.6 µM
GI50 [27]: 20.2 µM
TGI [27]: 44.8 µM
inhibition of growth at 10 µM [28]: 112%
GI50 [29]: 1.89 µM
TGI [29]: 4.82 µM
GI50 [30]: 3.36 µM
TGI [30]: 27.8 µM
GI50 [31]: 2 µM
TGI [31]: 4.28 µM
CC50 [31]: 9.16 µM
GI50 [32]: 3.69 µM
TGI [32]: 16.3 µM

O=[N+]([O-])c1cc(/C=N/Nc2nc(-c3ccc(Cl)cc3)cs2)ccc1Cl
GI50 [1]: 15.4 µM
TGI [1]: 29.7 µM
GI50 [2]: 2.36 µM
TGI [2]: 6.14 µM
CC50 [2]: > 100 µM
GI50 [3]: 12.5 µM
TGI [3]: 40.9 µM
pIC50 [4]: 5.64
GI50 [5]: 16.3 µM
TGI [5]: 36.6 µM
GI50 [6]: 1.54 µM
TGI [6]: 3.01 µM
GI50 [7]: 13.6 µM
TGI [7]: 37.4 µM
GI50 [8]: 9.45 µM
TGI [8]: 67.6 µM
GI50 [9]: 17 µM
TGI [9]: 45.6 µM
fold change (FC) [33]: 1.13
Activity [10]: 23.62%
GI50 [11]: 15.1 µM
TGI [11]: 28.4 µM
GI50 [12]: 1.63 µM
TGI [12]: 3.07 µM
GI50 [13]: 11.1 µM
TGI [13]: 26 µM
GI50 [14]: 3.23 µM
TGI [14]: 13.7 µM
GI50 [15]: 8.46 µM
TGI [15]: 20.7 µM
CC50 [15]: 45.5 µM
GI50 [16]: 23 µM
TGI [16]: 78.2 µM
CC50 [16]: > 100 µM
GI50 [17]: 10.5 µM
TGI [17]: 24.2 µM
GI50 [18]: 78.4 µM
TGI [18]: > 100 µM
IC50 at 24 h [19]: 22.7 µM
selectivity ratio [20]: 9.9
GI50 [21]: 1.79 µM
TGI [21]: 3.81 µM
GI50 [22]: 2.29 µM
TGI [22]: 7.43 µM
CC50 [22]: > 100 µM
fold change (FC) [23]: 19.9
GI50 [24]: 17.4 µM
TGI [24]: 42.6 µM
GI50 [26]: 18.3 µM
TGI [26]: 43.1 µM
GI50 [27]: 14.8 µM
TGI [27]: 39.6 µM
inhibition of growth at 10 µM [28]: 66%
GI50 [29]: 11.9 µM
TGI [29]: 30.6 µM
GI50 [30]: 21.8 µM
TGI [30]: 65 µM
GI50 [31]: 14.9 µM
TGI [31]: 28.3 µM
CC50 [31]: 53.8 µM
GI50 [32]: 1.8 µM
TGI [32]: 3.81 µM
